Assay results: publication PMC12700136 (Journal of medicinal chemistry, 2025)
pIC50: −log10 of the molar value.

Legend:
[1] = test system: BT-474 cells; test: Viability assay; format: cell-based, human; conditions: BT-474, 72 h
In short: (§1)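 Cells (DMEM/F12 + GlutaMax, 10% FBS, 1% pen-strep) seeded at 5,000 per well 24 h before dosing, in quadruplicate. Medium replaced with test compound-containing medium for 72 h. Viability read after 3 h AlamarBlue incubation by colorimetric change, normalized to vehicle control. IC50 from curves; mean ± SD of three independent experiments.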

[2] = target: T1, ClpP (Homo sapiens, UniProt Q16740); test: Thermal shift assay; format: binding; conditions: MDA-MB-468 lysates
In short: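 Test compound at increasing concentrations added to 10 μg MDA-MB-468 lysate, 15 min at 23 °C. Heated 67 °C for 3 min, precipitated 3 min at 23 °C, spun 14,000 rpm, 20 min, 4 °C. Soluble ClpP detected by anti-ClpP immunoblot against unheated and no-compound controls; quantified as mean ± SD of two independent experiments.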

[3] = target: purified human ClpP (hClpP) (Homo sapiens, UniProt Q16740); test: Differential scanning fluorimetry; format: binding; conditions: vs DMSO
In short: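 Human ClpP lacking mitochondrial sequence, expressed in E. coli BL21(DE3) as N-terminal 2x(His6-thrombin)-SUMO-TEV fusion (1 mM IPTG, 4 h, 37 °C), cobalt-resin purified. Protein at 0.5 mg/mL final in 25 mM Tris-HCl pH 7.5 with SYPRO Orange; held 25 °C 2 min, ramped 25–95 °C at 0.05 °C/s. ΔTm versus DMSO; mean ± SD, four independent experiments.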

[4] = test system: MDA-MB-468 cells; test: Viability assay; format: cell-based, human; conditions: MDA-MB-468, 72 h
In short: as §1

[5] = test system: MCF-7 cells; test: Viability assay; format: cell-based, human
In short: as §1

[6] = test system: ONC212-resistant MDA-MB-468 cells; test: Viability assay; format: cell-based, human
In short: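 Resistant MDA-MB-468 line selected by continuous 50 nM reference ClpP agonist, medium changed every 3 days. Cells expanded drug-free and re-exposed over several cycles until growth exceeded death. Wild-type and resistant cells seeded at 5,000 per well, quadruplicate, and dosed 72 h. AlamarBlue read after 3 h, normalized to vehicle; mean ± SD, three independent experiments.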

[7] = test system: MDA-MB-468 cells; test: Seahorse mitochondrial respiration assay; format: cell-based, human; conditions: 50 nM for 12, 24 and 48 h
In short: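 Cells were plated at 250,000 per well and treated for 12, 24 or 48 h. One hour before reading, medium was changed to XF DMEM (1 mM pyruvate, 2 mM glutamine, 10 mM glucose, pH 7.4). The Mito Stress Test used final 1 μM oligomycin, 1 μM FCCP and 0.5 μM antimycin A. OCR was read at baseline and after sequential oligomycin, FCCP and rotenone additions.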

[8] = test system: SK-BR-3 cells; test: Viability assay; format: cell-based, human; conditions: SK-BR-3, 72 h
In short: as §1

[9] = test system: MDA-MB-468 cells; test: Western blot analysis of apoptosis markers; format: cell-based, human; conditions: 1 μM, 72 h
In short: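 MDA-MB-468 cells exposed to vehicle or 1 μM test compound for 72 h. Lysates probed by immunoblot for apoptosis markers including caspase-3. Blots representative of two independent experiments.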

[10] = test system: MDA-MB-231 cells; test: Viability assay; format: cell-based, human; conditions: MDA-MB-231, 72 h
In short: as §1

[11] = test system: MDA-MB-468 cells; test: Flow-cytometry-based apoptosis detection; format: cell-based, human; conditions: 1 μM, 72 h
In short: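 MDA-MB-468 cells given DMSO or 1 μM test compound for 72 h at 37 °C, 5% CO2. Washed twice in FACS buffer (50 mM PBS, 2 mM EDTA, 2% FBS), stained with fixable viability dye eFluor 780 for 30 min at 4 °C, washed, then analysed by flow cytometry for dead-cell labelling.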

[12] = target: T1, ClpP; test: Thermal shift assay; format: cell-based; conditions: MDA-MB-468 cells treated 30 min
In short: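 MDA-MB-468 cells seeded at 1 million per well the day before, then exposed to test compound for 30 min at 37 °C. Washed in PBS, scraped into PBS with […] inhibitors, heated 67 °C for 3 min, lysed by freeze–thaw, spun 14,000 rpm 20 min at 4 °C. Soluble ClpP immunoblotted; normalized quantification, mean ± SD of two independent experiments.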

[13] = Mouse pharmacokinetic study; format: in vivo; conditions: Swiss albino mice, single IP administration, 50 mg/kg
In short: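 Three male Swiss Albino mice received a single intraperitoneal dose in 100% v/v normal saline. About 60 μL of blood was drawn at 0.5, 2 and 8 h. Plasma was stored at −70 °C until a fit-for-purpose LC-MS/MS assay. Concentrations are the average of the 3 mice, with ± SEM.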

[14] = test system: DAP13; test: DAP13 degradation assay; format: cell-based, human; conditions: 24 h, MDA-MB-468 cells
[15] = test system: cancer cells; conditions: cited from earlier work
[16] = Homo sapiens, read-out: IC50 (viability)

T1 sequence (Q16740 57-277): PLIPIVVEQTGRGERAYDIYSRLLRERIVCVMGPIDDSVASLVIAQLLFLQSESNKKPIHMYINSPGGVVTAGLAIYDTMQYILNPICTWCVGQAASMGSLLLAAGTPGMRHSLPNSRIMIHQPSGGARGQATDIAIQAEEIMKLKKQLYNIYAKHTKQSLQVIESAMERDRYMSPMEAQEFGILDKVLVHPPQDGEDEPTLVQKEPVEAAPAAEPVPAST
Chain of purified human ClpP (hClpP) (Q16740 57-277): as above

N#Cc1cccc(CN2CCC3=C(C2)C(=O)N(Cc2ccc(C(F)(F)F)cc2OCCN)C2=NCCN23)c1 [Compound 9, 3-((4-(2-(2-Aminoethoxy)-4-(trifluoromethyl)benzyl)-5-oxo-1,2,4,5,8,9-hexahydroimidazo[1,2-a]pyrido[3,4-e]pyrimidin-7(6H)-yl)methyl)benzonitrile]
fold improvement of IC50 vs ONC212 [1]: approximately 4 fold
pIC50 [1, 16]: 8.10
concentration at which ClpP was stabilized (TSA) [2]: 0.313 µM
ClpP binding/stabilization by TSA (comparison in words) ([2]; heated at 67 °C, WB): superior stabilization of ClpP
thermal shift of purified hClpP (DSF) [3]: very significant thermal shift
pIC50 [4, 16]: 7.97
fold improvement of IC50 vs ONC212 [4]: approximately 3.5 fold
pIC50 ([5]; Homo sapiens, MCF7, 72 h, read-out: IC50 (viability)): 8.15
fold improvement of IC50 vs ONC212 ([5]; MCF-7, 72 h): approximately 9 fold
pIC50 ([6]; Homo sapiens, MDA-MB-468, 72 h, read-out: IC50 (viability)): 7.56
increase in the IC50 value, resistant vs wild-type cells ([6]; ONC212-resistant vs wild-type MDA-MB-468, 72 h): 2.6 fold
effect on basal respiration, ATP generation and maximal respiration [7]: reduced basal respiration, ATP generation and maximal respiration at all time points tested
pIC50 [8, 16]: 7.94
fold improvement of IC50 vs ONC212 [8]: approximately 10 fold
cleaved caspase 3 and cleaved PARP levels [9]: increased the cleaved caspase 3 and cleaved PARP levels
protein levels of full-length caspase 3 and PARP [9]: reduction
pIC50 [10, 16]: 7.86
fold improvement of IC50 vs ONC212 [10]: approximately 3.5 fold
late-stage apoptosis (eFluor 780) [11]: effectively induced late-stage apoptosis
concentration at which ClpP was stabilized (TSA in live cells) [12]: 0.08 µM
bioavailability (plasma concentrations) [13]: bioavailable in mice via IP injection
tolerability [13]: well tolerated
DAP13 degraded ([14]; 25 nM): more than 50%
DAP13 degradation at high concentrations ([14]; 100, 150 and 200 nM): degraded DAP13

Cc1ccccc1CN1C(=O)C2=C(CCN(Cc3ccccc3)C2)N2CCN=C12 [ONC201]
concentrations required to significantly affect cancer cell survival [15]: micromolar range
